Measured values reported in ChEMBL document CHEMBL5653631, “A Potent and Selective ULK1 Inhibitor Suppresses Autophagy and Sensitizes Cancer Cells to Nutrient Stress” (iScience, 2018).
One block for each molecule: values may come before it.

Legend:
[1] = molecular target: Tyrosine-protein kinase receptor UFO (Homo sapiens) (UniProt P30530); assay: Inhibition of human recombinant AXL at 500 nM in presence of ATP by radiometric assay relative to control
How it was run: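 Panel of 327 recombinant human kinases, each assayed in vitro by radiometric activity assay in duplicate at a single inhibitor concentration per compound, chosen with reference to its ULK1 inhibition. Activity remaining was expressed as percent of vehicle control, and percent inhibition was calculated as 100 minus percent activity remaining.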

[2] = molecular target: T1, MAP kinase-activated protein kinase 5 (Homo sapiens) (UniProt Q8IW41); assay: Inhibition of human recombinant MAPKAPK5 at 500 nM in presence of ATP by radiometric assay relative to control
T1 sequence (whole entry): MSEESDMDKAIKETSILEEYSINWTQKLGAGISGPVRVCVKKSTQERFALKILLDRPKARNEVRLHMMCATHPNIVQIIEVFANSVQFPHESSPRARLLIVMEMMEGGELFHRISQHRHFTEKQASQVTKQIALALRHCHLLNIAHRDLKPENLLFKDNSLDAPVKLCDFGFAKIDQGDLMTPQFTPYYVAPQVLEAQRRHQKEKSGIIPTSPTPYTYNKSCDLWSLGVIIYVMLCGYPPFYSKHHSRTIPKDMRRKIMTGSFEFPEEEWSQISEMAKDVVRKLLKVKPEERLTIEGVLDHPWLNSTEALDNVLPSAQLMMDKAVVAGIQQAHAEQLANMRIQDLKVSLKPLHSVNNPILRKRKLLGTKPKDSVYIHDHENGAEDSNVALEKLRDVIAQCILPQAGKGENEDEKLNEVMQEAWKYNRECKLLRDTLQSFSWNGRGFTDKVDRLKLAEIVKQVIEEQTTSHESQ

[3] = molecular target: Macrophage-stimulating protein receptor (Homo sapiens) (UniProt Q04912); assay: Inhibition of human recombinant RON at 15 nM in presence of ATP by radiometric assay relative to control
[4] = molecular target: Cyclin-dependent kinase 2 (Homo sapiens) (UniProt P24941); assay: Inhibition of human recombinant CDK2 at 15 nM in presence of ATP by radiometric assay relative to control
[5] = molecular target: Fibroblast growth factor receptor 2 (Homo sapiens) (UniProt P21802); assay: Inhibition of human recombinant FGFR2 at 15 nM in presence of ATP by radiometric assay relative to control
[6] = molecular target: Mitogen-activated protein kinase 8 (Homo sapiens) (UniProt P45983); assay: Inhibition of human recombinant JNK1 at 15 nM related to control ULK1
[7] = molecular target: T2, Serine/threonine-protein kinase DCLK3 (Homo sapiens) (UniProt Q9C098); assay: Inhibition of human recombinant DCAMKL3 at 15 nM in presence of ATP by radiometric assay relative to control
T2 sequence (whole entry): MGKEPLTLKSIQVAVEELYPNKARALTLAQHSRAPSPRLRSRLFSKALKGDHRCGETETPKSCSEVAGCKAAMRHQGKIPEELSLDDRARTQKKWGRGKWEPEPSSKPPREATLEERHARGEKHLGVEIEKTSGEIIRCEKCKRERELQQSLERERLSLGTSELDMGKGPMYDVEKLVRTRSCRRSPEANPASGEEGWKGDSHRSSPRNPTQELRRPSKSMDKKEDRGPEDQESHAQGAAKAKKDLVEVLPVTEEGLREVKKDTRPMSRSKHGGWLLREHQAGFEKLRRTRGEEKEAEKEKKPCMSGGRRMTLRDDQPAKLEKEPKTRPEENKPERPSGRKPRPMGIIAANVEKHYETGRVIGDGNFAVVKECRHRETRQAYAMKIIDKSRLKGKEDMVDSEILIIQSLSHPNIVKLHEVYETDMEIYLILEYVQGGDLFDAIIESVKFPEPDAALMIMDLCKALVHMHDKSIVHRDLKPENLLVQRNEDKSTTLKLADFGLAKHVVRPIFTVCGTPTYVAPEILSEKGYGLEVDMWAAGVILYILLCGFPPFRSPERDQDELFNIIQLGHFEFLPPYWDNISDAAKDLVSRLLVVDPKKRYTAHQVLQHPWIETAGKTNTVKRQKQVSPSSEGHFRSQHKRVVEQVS

[8] = molecular target: Wee1-like protein kinase (Homo sapiens) (UniProt P30291); assay: Inhibition of human recombinant Wee1 at 40 nM related to control ULK1
[9] = molecular target: T3, Eukaryotic translation initiation factor 2-alpha kinase 3 (Homo sapiens) (UniProt Q9NZJ5); assay: Inhibition of human recombinant PEK at 40 nM related to control ULK1
T3 sequence (whole entry): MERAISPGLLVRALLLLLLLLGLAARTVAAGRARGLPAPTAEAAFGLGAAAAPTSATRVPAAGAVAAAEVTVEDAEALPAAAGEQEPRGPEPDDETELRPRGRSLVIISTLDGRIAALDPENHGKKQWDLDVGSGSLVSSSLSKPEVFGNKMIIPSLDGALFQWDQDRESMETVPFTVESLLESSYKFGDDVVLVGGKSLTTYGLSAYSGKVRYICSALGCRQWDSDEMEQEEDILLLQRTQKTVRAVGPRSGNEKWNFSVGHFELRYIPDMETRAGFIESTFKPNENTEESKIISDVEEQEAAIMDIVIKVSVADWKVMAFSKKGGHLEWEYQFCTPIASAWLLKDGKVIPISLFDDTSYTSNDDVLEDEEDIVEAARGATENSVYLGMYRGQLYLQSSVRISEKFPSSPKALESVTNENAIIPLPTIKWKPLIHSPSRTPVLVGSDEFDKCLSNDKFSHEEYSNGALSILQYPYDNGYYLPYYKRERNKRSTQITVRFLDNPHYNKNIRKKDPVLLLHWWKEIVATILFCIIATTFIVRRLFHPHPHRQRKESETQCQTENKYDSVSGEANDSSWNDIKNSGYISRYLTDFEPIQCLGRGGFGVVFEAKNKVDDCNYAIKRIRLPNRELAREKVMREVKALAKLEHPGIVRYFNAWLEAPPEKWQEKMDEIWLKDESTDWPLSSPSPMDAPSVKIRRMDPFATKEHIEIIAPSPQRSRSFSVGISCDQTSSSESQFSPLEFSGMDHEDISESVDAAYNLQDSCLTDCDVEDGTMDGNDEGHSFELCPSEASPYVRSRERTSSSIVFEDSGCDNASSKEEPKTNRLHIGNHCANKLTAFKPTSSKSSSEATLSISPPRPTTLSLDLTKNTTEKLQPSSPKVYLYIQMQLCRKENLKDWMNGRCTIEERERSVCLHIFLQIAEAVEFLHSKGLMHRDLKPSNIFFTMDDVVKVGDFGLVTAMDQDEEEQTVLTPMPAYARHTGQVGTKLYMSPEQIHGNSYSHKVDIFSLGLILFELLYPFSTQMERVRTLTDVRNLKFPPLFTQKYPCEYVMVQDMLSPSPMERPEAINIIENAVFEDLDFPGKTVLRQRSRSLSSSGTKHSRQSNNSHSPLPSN

[10] = molecular target: Calcium/calmodulin-dependent protein kinase kinase 2 (Homo sapiens) (UniProt Q96RR4); assay: Inhibition of human recombinant CaMKK2 at 40 nM in presence of ATP by radiometric assay relative to control
Chain of Calcium/calmodulin-dependent protein kinase kinase 2 (Homo sapiens) (Q96RR4 2-588 limits assumed): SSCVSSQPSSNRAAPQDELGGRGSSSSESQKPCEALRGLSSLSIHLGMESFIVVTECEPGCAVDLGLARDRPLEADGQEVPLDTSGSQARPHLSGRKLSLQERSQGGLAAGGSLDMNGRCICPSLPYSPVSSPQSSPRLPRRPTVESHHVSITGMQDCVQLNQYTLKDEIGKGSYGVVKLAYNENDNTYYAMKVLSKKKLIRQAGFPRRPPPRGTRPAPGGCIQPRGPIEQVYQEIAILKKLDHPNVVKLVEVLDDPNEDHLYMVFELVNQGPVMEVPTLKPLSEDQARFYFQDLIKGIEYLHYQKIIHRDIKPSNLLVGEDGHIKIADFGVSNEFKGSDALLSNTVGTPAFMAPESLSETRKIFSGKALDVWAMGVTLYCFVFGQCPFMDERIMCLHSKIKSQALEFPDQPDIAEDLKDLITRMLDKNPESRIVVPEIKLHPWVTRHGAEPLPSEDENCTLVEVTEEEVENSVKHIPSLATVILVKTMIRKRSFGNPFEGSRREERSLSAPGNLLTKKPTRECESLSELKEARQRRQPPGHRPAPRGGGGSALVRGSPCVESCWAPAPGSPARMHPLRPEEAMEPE

Chain of Wee1-like protein kinase (Homo sapiens) (P30291 whole entry, looked up): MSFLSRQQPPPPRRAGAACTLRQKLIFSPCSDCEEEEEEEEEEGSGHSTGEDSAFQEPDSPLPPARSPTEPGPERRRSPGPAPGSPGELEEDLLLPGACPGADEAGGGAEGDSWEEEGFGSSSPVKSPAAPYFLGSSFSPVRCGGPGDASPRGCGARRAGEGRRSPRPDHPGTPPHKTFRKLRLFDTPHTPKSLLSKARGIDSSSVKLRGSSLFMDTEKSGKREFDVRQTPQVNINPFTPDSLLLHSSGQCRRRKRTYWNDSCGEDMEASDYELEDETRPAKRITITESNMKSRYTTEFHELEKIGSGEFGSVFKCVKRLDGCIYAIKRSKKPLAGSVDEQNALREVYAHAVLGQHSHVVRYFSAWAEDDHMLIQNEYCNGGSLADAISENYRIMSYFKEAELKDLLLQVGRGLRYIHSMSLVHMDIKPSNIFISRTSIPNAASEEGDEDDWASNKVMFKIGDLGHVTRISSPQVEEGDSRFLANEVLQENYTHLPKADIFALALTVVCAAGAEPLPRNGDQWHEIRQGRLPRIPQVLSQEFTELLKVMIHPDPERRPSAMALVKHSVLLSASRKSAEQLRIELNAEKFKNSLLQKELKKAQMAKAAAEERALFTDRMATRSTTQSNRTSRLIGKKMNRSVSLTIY
Chain of Tyrosine-protein kinase receptor UFO (Homo sapiens) (P30530 whole entry): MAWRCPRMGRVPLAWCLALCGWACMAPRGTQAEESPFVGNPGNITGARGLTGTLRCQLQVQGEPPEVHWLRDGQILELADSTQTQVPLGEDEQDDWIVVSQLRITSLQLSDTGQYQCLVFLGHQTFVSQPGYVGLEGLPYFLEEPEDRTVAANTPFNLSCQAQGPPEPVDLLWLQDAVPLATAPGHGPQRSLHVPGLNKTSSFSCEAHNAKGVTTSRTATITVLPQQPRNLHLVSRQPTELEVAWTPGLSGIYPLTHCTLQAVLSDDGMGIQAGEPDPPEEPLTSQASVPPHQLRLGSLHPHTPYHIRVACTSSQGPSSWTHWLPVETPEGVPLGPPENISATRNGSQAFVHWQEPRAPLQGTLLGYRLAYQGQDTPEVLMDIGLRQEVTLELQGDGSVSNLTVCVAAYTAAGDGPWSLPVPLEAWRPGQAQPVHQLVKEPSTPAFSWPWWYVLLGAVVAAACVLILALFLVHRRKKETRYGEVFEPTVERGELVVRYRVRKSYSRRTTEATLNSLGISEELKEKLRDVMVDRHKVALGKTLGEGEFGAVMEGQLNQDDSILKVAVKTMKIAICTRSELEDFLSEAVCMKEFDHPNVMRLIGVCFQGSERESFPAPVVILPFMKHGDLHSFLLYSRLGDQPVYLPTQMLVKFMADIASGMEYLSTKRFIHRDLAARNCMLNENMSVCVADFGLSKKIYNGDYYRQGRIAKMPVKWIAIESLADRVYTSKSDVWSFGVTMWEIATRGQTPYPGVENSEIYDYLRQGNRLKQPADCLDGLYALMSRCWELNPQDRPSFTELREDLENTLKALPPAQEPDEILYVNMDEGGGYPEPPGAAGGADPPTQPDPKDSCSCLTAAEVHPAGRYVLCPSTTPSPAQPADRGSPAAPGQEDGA
Chain of Fibroblast growth factor receptor 2 (Homo sapiens) (P21802 22-821 limits assumed): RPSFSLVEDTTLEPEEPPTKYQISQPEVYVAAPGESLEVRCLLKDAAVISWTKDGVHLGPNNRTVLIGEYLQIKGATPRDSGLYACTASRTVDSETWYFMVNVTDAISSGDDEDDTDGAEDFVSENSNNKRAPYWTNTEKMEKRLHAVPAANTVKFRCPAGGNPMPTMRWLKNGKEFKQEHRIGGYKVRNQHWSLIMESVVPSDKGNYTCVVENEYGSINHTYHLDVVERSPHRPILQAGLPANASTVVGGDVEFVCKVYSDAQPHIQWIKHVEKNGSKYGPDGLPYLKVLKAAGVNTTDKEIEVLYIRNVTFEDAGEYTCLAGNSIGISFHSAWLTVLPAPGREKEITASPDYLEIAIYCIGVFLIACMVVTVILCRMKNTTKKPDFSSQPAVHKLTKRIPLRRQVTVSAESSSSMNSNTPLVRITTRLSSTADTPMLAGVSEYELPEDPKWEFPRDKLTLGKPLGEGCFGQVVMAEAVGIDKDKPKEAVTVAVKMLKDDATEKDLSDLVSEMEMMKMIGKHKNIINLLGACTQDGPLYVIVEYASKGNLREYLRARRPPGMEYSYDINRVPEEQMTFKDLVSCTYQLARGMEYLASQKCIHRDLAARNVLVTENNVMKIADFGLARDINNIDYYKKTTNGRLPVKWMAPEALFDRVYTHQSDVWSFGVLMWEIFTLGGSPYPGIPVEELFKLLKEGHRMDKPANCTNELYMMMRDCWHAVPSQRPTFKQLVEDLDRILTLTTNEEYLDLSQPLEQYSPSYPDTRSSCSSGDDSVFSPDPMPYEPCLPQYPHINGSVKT
Chain of Mitogen-activated protein kinase 8 (Homo sapiens) (P45983 whole entry): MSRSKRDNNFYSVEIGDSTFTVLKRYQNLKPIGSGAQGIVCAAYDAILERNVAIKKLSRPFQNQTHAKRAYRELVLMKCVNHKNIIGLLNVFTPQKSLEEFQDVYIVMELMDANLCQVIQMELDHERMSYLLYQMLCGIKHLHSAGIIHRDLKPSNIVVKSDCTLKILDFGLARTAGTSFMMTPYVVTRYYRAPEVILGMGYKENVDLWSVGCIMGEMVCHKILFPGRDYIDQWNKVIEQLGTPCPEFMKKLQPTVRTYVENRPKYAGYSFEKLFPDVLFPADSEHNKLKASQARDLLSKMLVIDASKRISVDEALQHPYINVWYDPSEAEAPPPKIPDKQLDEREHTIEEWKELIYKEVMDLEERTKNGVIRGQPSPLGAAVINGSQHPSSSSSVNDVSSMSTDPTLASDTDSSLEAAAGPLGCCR
Chain of Macrophage-stimulating protein receptor (Homo sapiens) (Q04912 25-304 limits assumed): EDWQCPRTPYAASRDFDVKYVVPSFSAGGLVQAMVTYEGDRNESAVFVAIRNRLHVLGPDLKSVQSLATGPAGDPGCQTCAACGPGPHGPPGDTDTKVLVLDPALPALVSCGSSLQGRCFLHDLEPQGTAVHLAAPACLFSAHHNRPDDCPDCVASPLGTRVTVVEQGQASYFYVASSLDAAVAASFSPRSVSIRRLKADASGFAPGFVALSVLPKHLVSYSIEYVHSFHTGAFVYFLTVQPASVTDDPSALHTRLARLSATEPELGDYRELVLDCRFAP
Chain of Macrophage-stimulating protein receptor (Homo sapiens) (Q04912 310-1400 limits assumed): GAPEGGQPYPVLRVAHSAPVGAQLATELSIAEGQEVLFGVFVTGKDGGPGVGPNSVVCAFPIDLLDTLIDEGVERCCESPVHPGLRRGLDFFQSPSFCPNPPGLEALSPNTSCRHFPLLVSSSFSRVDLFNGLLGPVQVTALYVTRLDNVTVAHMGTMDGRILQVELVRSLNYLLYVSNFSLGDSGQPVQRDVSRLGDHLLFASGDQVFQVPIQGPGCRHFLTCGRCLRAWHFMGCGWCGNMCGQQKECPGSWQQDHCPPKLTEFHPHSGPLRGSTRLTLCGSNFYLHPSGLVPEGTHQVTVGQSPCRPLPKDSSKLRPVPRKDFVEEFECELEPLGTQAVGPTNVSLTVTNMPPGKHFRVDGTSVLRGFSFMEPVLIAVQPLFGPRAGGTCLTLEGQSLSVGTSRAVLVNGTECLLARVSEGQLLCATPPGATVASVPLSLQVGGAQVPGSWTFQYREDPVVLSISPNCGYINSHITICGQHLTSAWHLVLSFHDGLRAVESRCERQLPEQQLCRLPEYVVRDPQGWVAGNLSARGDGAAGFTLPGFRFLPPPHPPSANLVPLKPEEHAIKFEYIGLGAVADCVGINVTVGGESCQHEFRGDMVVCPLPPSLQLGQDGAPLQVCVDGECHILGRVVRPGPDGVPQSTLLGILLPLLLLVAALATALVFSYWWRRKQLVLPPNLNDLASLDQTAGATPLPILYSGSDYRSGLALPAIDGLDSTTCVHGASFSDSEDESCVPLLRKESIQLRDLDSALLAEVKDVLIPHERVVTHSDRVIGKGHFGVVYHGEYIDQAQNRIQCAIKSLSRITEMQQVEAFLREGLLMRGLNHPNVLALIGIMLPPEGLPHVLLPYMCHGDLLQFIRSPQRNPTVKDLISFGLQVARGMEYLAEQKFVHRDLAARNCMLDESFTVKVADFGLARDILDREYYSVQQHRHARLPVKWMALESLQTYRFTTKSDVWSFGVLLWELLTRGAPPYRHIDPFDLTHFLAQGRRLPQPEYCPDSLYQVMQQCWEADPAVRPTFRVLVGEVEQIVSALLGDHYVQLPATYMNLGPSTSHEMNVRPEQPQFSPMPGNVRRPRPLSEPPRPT

inhibition [1]: 5%
inhibition [2]: 0%
Compound: CNC(=O)c1ccccc1Oc1nc(Nc2cc(OC)c(OC)c(OC)c2)ncc1Br

inhibition [3]: 2%
inhibition [4]: 1%
inhibition [5]: 0%
fold change (FC) [6]: 0.09
inhibition [7]: 35%
Compound: CC(C)[C@H](NC(=O)c1cc(-c2cnn3cc(-c4ccc(OCCN5CCCCC5)cc4)cnc23)cs1)C(F)(F)F

fold change (FC) [8]: 0.01
fold change (FC) [9]: 0
inhibition [10]: 0%
Compound: O=C(N[C@@H](C1CC1)C(F)(F)F)c1cc(-c2cnn3cc(-c4ccc(F)cc4)cnc23)cs1
